Measurements: ChEMBL document CHEMBL1154719, “Click chemistry: studies on the synthesis of novel fluorous tagged triazol-4-yl substituted quinazoline derivatives and their biological evaluation--theoretical and experimental validation” (2010)
Values after ≈ are worked out from the molar mass of the structure shown.

What was measured:
Assay type in all cases: functional
[1] = system: Aspergillus flavus; test: Antifungal activity against Aspergillus flavus MTCC 277 at 100 ug/ml after 48 hrs by agar cup diffusion method; settings: MTCC 277, 48 h, read-out: DIZ
Procedure, shortened: (§1)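 Agar cup diffusion on autoclaved potato dextrose agar plates. Each plate was spread with 0.5 ml of a week-old culture, and test solutions at 30 and 100 per ml were added to cups. Plates were held at 28 °C for 48 h, and inhibition zone diameters were read in mm. Acetone served as the solvent control and amphotericin-B as the reference.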

[2] = system: Diutina rugosa; test: Antifungal activity against Candida rugosa NCIM 3462 at 30 ug/ml after 48 hrs by agar cup diffusion method; settings: NCIM 3462, 48 h, read-out: DIZ; procedure, shortened: as §1
[3] = system: Escherichia coli; test: Antibacterial activity against Escherichia coli MTCC 443 by broth dilution method
Procedure, shortened: (§2)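 MIC by broth dilution in nutrient broth. Test bacteria were kept on nutrient agar slants and subcultured in Petri dishes before testing.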

[4] = system: Aspergillus niger; test: Antifungal activity against Aspergillus niger MTCC 1344 at 30 ug/ml after 48 hrs by agar cup diffusion method; settings: MTCC 1344, 48 h, read-out: DIZ; procedure, shortened: as §1
[5] = system: Diutina rugosa; test: Antifungal activity against Candida rugosa NCIM 3462 at 100 ug/ml after 48 hrs by agar cup diffusion method; settings: NCIM 3462, 48 h, read-out: DIZ; procedure, shortened: as §1
[6] = system: Saccharomyces cerevisiae; test: Antifungal activity against Saccharomyces cerevisiae MTCC 36 at 30 ug/ml after 48 hrs by agar cup diffusion method; settings: MTCC 36, 48 h, read-out: DIZ; procedure, shortened: as §1
[7] = system: Candida albicans; test: Antifungal activity against Candida albicans MTCC 227 at 100 ug/ml after 48 hrs by agar cup diffusion method; settings: MTCC 227, 48 h, read-out: DIZ; procedure, shortened: as §1
[8] = system: Staphylococcus aureus; test: Antibacterial activity against Staphylococcus aureus MTCC 96 by broth dilution method; procedure, shortened: as §2
[9] = system: Aspergillus niger; test: Antifungal activity against Aspergillus niger MTCC 1344 at 100 ug/ml after 48 hrs by agar cup diffusion method; settings: MTCC 1344, 48 h, read-out: DIZ; procedure, shortened: as §1
[10] = system: Bacillus subtilis; test: Antibacterial activity against Bacillus subtilis MTCC 441 by broth dilution method; procedure, shortened: as §2
[11] = system: Candida albicans; test: Antifungal activity against Candida albicans MTCC 227 at 30 ug/ml after 48 hrs by agar cup diffusion method; settings: MTCC 227, 48 h, read-out: DIZ; procedure, shortened: as §1
[12] = system: Rhizopus arrhizus; test: Antifungal activity against Rhizopus oryzae MTCC 262 at 30 ug/ml after 48 hrs by agar cup diffusion method; settings: MTCC 262, 48 h, read-out: DIZ; procedure, shortened: as §1
[13] = system: Saccharomyces cerevisiae; test: Antifungal activity against Saccharomyces cerevisiae MTCC 36 at 100 ug/ml after 48 hrs by agar cup diffusion method; settings: MTCC 36, 48 h, read-out: DIZ; procedure, shortened: as §1
[14] = system: Staphylococcus epidermidis; test: Antibacterial activity against Staphylococcus epidermidis MTCC 435 by broth dilution method; procedure, shortened: as §2
[15] = system: Aspergillus flavus; test: Antifungal activity against Aspergillus flavus MTCC 277 at 30 ug/ml after 48 hrs by agar cup diffusion method; settings: MTCC 277, 48 h, read-out: DIZ; procedure, shortened: as §1
[16] = system: Rhizopus arrhizus; test: Antifungal activity against Rhizopus oryzae MTCC 262 at 100 ug/ml after 48 hrs by agar cup diffusion method; settings: MTCC 262, 48 h, read-out: DIZ; procedure, shortened: as §1
[17] = system: Pseudomonas aeruginosa; test: Antibacterial activity against Pseudomonas aeruginosa MTCC 741 by broth dilution method; procedure, shortened: as §2

| Structure (SMILES) | zone of inhibition at 100 µg/mL [1] | zone of inhibition at 30 µg/mL [2] | MIC [3] | zone of inhibition at 30 µg/mL [4] | zone of inhibition at 100 µg/mL [5] | zone of inhibition at 30 µg/mL [6] | zone of inhibition at 100 µg/mL [7] | MIC [8] | zone of inhibition at 100 µg/mL [9] | MIC [10] | zone of inhibition at 30 µg/mL [11] | zone of inhibition at 30 µg/mL [12] | zone of inhibition at 100 µg/mL [13] | MIC [14] | zone of inhibition at 30 µg/mL [15] | zone of inhibition at 100 µg/mL [16] | MIC [17] |
| --- | --- | --- | --- | --- | --- | --- | --- | --- | --- | --- | --- | --- | --- | --- | --- | --- | --- |
| C#CCn1c(-c2ccccc2)nc2ccccc2c1=O | 12 mm | 8 mm | 75 µg/mL (≈ 288 µM) | 7 mm | 12 mm | 9 mm | 10 mm | 37.5 µg/mL (≈ 144 µM) | 10 mm | 37.5 µg/mL (≈ 144 µM) | 7 mm | 8 mm | 12 mm | 37.5 µg/mL (≈ 144 µM) | 9 mm | 12 mm | 37.5 µg/mL (≈ 144 µM) |
| FC(F)(F)C(F)(F)C(F)(F)C(F)(F)C(F)(F)C(F)(F)CCn1cc(COc2nc(-c3ccccc3)nc3ccccc23)nn1 | 9 mm |  | 75 µg/mL (≈ 115 µM) | 8 mm |  |  | 11 mm | 75 µg/mL (≈ 115 µM) | 11 mm | 150 µg/mL (≈ 231 µM) | 8 mm |  | 9 mm | 75 µg/mL (≈ 115 µM) |  |  | 75 µg/mL (≈ 115 µM) |
| O=c1c2ccccc2nc(-c2c(F)cccc2F)n1Cc1cn(CCC(F)(F)C(F)(F)C(F)(F)C(F)(F)C(F)(F)C(F)(F)C(F)(F)C(F)(F)F)nn1 | 9 mm |  | 75 µg/mL (≈ 95.5 µM) | 7 mm | 9 mm |  | 10 mm | 150 µg/mL (≈ 191 µM) | 10 mm | 150 µg/mL (≈ 191 µM) | 7 mm |  | 9 mm | 150 µg/mL (≈ 191 µM) |  | 9 mm | 75 µg/mL (≈ 95.5 µM) |
| O=c1c2ccccc2nc(-c2ccccc2)n1Cc1cn(CCC(F)(F)C(F)(F)C(F)(F)C(F)(F)C(F)(F)C(F)(F)F)nn1 | 12 mm |  | 75 µg/mL (≈ 115 µM) | 9 mm | 10 mm | 8 mm | 12 mm | 150 µg/mL (≈ 231 µM) | 12 mm | 150 µg/mL (≈ 231 µM) | 9 mm |  | 12 mm | 150 µg/mL (≈ 231 µM) | 8 mm | 10 mm | 37.5 µg/mL (≈ 57.7 µM) |
| FC(F)(F)c1nc(OCc2cn(CCC(F)(F)C(F)(F)C(F)(F)C(F)(F)C(F)(F)C(F)(F)C(F)(F)C(F)(F)F)nn2)c2ccccc2n1 |  |  | 150 µg/mL (≈ 202 µM) |  |  |  | 9 mm | 150 µg/mL (≈ 202 µM) | 9 mm | 150 µg/mL (≈ 202 µM) |  |  |  | 150 µg/mL (≈ 202 µM) |  |  | 150 µg/mL (≈ 202 µM) |
| O=c1c2ccccc2nc(-c2c(F)cccc2F)n1Cc1cn(CCC(F)(F)C(F)(F)C(F)(F)C(F)(F)C(F)(F)C(F)(F)F)nn1 |  |  | 150 µg/mL (≈ 219 µM) | 7 mm |  |  | 10 mm | 150 µg/mL (≈ 219 µM) | 10 mm | 150 µg/mL (≈ 219 µM) | 7 mm |  |  | 150 µg/mL (≈ 219 µM) |  |  | 150 µg/mL (≈ 219 µM) |
| O=c1c2ccccc2nc(-c2ccccc2)n1Cc1cn(CCC(F)(F)C(F)(F)C(F)(F)C(F)(F)C(F)(F)C(F)(F)C(F)(F)C(F)(F)F)nn1 | 9 mm |  | 15 µg/mL (≈ 20 µM) |  | 10 mm |  | 9 mm | 75 µg/mL (≈ 100 µM) | 9 mm | 150 µg/mL (≈ 200 µM) |  |  | 9 mm | 75 µg/mL (≈ 100 µM) |  | 10 mm | 75 µg/mL (≈ 100 µM) |
| FC(F)(F)C(F)(F)C(F)(F)C(F)(F)C(F)(F)C(F)(F)C(F)(F)C(F)(F)CCn1cc(COc2nc(-c3ccccc3)nc3ccccc23)nn1 | 10 mm |  | 150 µg/mL (≈ 200 µM) | 7 mm | 10 mm | 7 mm | 10 mm | 150 µg/mL (≈ 200 µM) | 10 mm | 150 µg/mL (≈ 200 µM) | 7 mm |  | 10 mm | 150 µg/mL (≈ 200 µM) | 7 mm | 10 mm | 75 µg/mL (≈ 100 µM) |
